The text below walks through data of ChEMBL document CHEMBL3286260, “Guanidine-based α2-adrenoceptor ligands: Towards selective antagonist activity” (Eur J Med Chem, 2014).

For experiment [1], the target named is T1, Alpha-2A adrenergic receptor (Homo sapiens, UniProt P08913).
T1 sequence (P08913 whole entry): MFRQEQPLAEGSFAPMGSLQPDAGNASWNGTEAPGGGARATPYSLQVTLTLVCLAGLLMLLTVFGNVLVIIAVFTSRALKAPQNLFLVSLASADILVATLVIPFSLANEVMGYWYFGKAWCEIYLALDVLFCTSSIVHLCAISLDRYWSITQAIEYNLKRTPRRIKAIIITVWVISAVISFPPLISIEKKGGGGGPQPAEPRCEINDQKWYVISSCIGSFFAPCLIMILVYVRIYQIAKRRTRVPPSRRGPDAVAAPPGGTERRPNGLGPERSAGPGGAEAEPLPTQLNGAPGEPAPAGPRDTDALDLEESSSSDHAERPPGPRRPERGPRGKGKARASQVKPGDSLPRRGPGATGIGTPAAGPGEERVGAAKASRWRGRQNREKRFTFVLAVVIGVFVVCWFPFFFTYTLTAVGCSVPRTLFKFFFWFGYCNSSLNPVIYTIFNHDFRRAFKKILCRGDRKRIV
Nature of the experiment: Displacement of [3H]RX821002 from alpha2-adrenergic receptor in prefrontal cortex of human brain after 30 mins by liquid scintillation spectrometric analysis. It is filed as tissue-based.

For experiment [2], the target named is T2, Alpha-2A adrenergic receptor (Homo sapiens) (UniProt P08913).
T2 sequence (whole entry): T1 sequence (P08913 whole entry)
Nature of the experiment: Antagonist activity at alpha2-adrenergic receptor in prefrontal cortex of human brain assessed as increase in UK14304 EC50 for [35S]GTPgammaS binding after 120 mins by liquid scintillation spectrometric analysis. It is filed as functional, tissue-based. The method, boiled down: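 Same [35S]GTPγS membrane assay (120 min, 30 °C, 0.5 nM radioligand, Mg/Na/GDP buffer pH 7.4). UK14304 concentration–response curves (10^-13 to 10^-4 M) run with or without test compound at 10^-5 M. Shift in agonist EC50 taken as the measure of antagonism. Bound label counted by liquid scintillation.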

Experiment [3] addresses T2, Alpha-2A adrenergic receptor (Homo sapiens). The experiment in a line: Antagonist activity at alpha2-adrenergic receptor in prefrontal cortex of human brain assessed as effect on [35S]GTPgammaS binding after 120 mins by liquid scintillation spectrometric analysis. It is filed as functional, tissue-based.

The source made the active and inactive calls. The rule behind the calls is not given here.

In turn, `CCOc1ccc(NC(=N)NCCO)cc1` showed a Ki in experiment [1] of 19.1 µM.
Take `CN(C)c1ccc(/N=C(/N)NCc2ccco2)cc1`: the result in experiment [2] and in experiment [3] was Active. In experiment [1], this compound showed a Ki of 0.214 µM.
As to `CC1CN/C(=N/c2ccc3c(c2)OCO3)N1` (centres undefined), the Ki in experiment [1] was 2.34 µM.
Still for that read-out and setting: to `CCNc1ccc(/N=C2/NCC(C)N2)cc1` (centres undefined) belongs 12.3 µM.
Consider `CC1CN/C(=N/c2ccc3c(c2)CCCC3)N1` (centres undefined), for which affinity in experiment [1] was put at a Ki of 1 µM. Further, in experiment [3], the result was Active.
Compound `COC1(C2=NCCN2)COc2ccccc2O1` (centres undefined) had a Ki in experiment [1] of 0.00191 µM.
On to `N=C(NCCO)Nc1ccc2c(c1)OCO2`, for which affinity in experiment [1] was put at a Ki of 11.7 µM. Further, the outcome in experiment [3] was Active.
In the case of `CN(C)c1ccc(/N=C2/NCC(c3ccco3)N2)cc1` (centres undefined), in experiment [1], the Ki was 1.32 µM.
Take `N=C(NCc1ccco1)Nc1ccc2c(c1)CCCC2`: the Ki in experiment [1] is 0.513 µM. Besides, in experiment [3], the result was Active.
On to `c1coc(C2CN/C(=N/c3ccc4c(c3)CCCC4)N2)c1` (centres undefined), for which the affinity in experiment [1], expressed as Ki, was 0.692 µM. Further, the outcome in experiment [3] was Active.
In the same order, the values of `CN(C)c1ccc(NC(=N)NCCO)cc1` are 1.86 µM and “Active”.
In the same order, the values of `N=C(NCc1ccco1)Nc1ccc2c(c1)OCO2` are 1.51 µM and “Active”.
The matching figures for `CCOc1ccc(/N=C(/N)NCc2ccco2)cc1`: 1.48 µM and “Active”.
Turning to `CCNc1ccc(/N=C(/N)NCc2ccco2)cc1`, in experiment [1], affinity was put at a Ki of 1.07 µM. In addition, the outcome in experiment [3] was Active.
In the same order, the values of `CCCNC(=N)Nc1ccc2c(c1)CCCC2` are 0.676 µM and “Active”.
Compound `CCNc1ccc(NC(=N)Nc2ccccc2)cc1` had a Ki in experiment [1] of 4.9 µM.
Turning to `CCOc1ccc(N=C2NCCN2)cc1`, the outcome in experiment [2] and in experiment [3] was Active. This compound showed a Ki in experiment [1] of 0.0794 µM.
As for `CCNc1ccc(NC(=N)NCCO)cc1`, the affinity in experiment [1] corresponds to a Ki of 18.6 µM.
As to `N=C(Nc1ccccc1)Nc1ccc2c(c1)CCCC2`, the result in experiment [2] and in experiment [3] was Active. This compound had a Ki in experiment [1] of 0.263 µM.
In experiment [1], `CCCNC(=N)Nc1ccc(N(C)C)cc1` gave a Ki of 1.12 µM. For the same compound, in experiment [3], the outcome was Active.
`CC1CN/C(=N/c2ccc(N(C)C)cc2)N1` (centres undefined) showed a Ki in experiment [1] of 3.31 µM.
In turn, `CCCNC(=N)Nc1ccc(NCC)cc1` had a Ki in experiment [1] of 8.32 µM.
Still for that read-out and setting: to `CCCNC(=N)Nc1ccc2c(c1)OCO2` belongs 15.1 µM; to `N=C(NCCO)Nc1ccc2c(c1)CCCC2`, 1.74 µM.
On the same count and under the same terms, in the case of `N=C(Nc1ccccc1)Nc1ccc2c(c1)OCO2` it was 4.37 µM.
In the case of `CCOc1ccc(NC(=N)N)cc1`, the result in experiment [2] and in experiment [3] was Active. The compound also showed a Ki in experiment [1] of 0.141 µM.
In experiment [1], `CCOc1ccc(/N=C2/NCC(c3ccco3)N2)cc1` (centres undefined) had a Ki of 2.63 µM.
Take `CN(C)c1ccc(NC(=N)Nc2ccccc2)cc1`: the outcome in experiment [2] and in experiment [3] was Active. In experiment [1], this compound showed a Ki of 0.389 µM.
Take `c1coc(C2CN/C(=N/c3ccc4c(c3)OCO4)N2)c1` (centres undefined): the Ki in experiment [1] is 1.7 µM.
As to `CCOc1ccc(NC(=N)Nc2ccccc2)cc1`, affinity in experiment [1] was put at a Ki of 2.24 µM.
On the same count and under the same terms, in the case of `CCNc1ccc(/N=C2/NCC(c3ccco3)N2)cc1` (centres undefined) it was 2.19 µM.
Take `CCCNC(=N)Nc1ccc(OCC)cc1`: in experiment [1], the affinity, expressed as Ki, was 4.27 µM. Also, the result in experiment [3] was Active.
For the compound `CCOc1ccc(/N=C2/NCC(C)N2)cc1` (centres undefined), the affinity in experiment [1], expressed as Ki, was 14.1 µM.
